The values below come from ChEMBL document CHEMBL1143599, “Design, synthesis, and antiviral activity of adenosine 5'-phosphonate analogues as chain terminators against hepatitis C virus” (J Med Chem, 2005).

A short description of data set [1]: Cytotoxicity determined in Huh 7 cells. Format: cell-based. Particulars: human. A digest of the protocol: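 Huh7 cells; viability read by colorimetric MTT assay. CC50 taken as the concentration that cuts cell viability by 50%.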
Data set [2] in a line: Effective concentration against Huh 7 cells. Type of data set: functional, cell-based, Homo sapiens. A digest of the protocol:
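HCV subgenomic replicon cells with luciferase readout, seeded at 6000 cells/well, compound added right after seeding, 48 h incubation. Cells then lysed and luciferase activity in lysate measured. Replicon RNA reduction inferred from the luciferase drop; EC50 is the concentration giving 50% reduction of viral replication.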

Usually CC50 stands for the concentration at which the toxic effect on the cells reaches its halfway point. Low readings indicate harm at low concentration, high ones better tolerance by the cells. The EC50 is the concentration needed to bring the measured effect to its halfway point. Read a high EC50 as lower potency in that assay. In data set [1], `Nc1ncnc2c1ncn2[C@@H]1O[C@H](CCP(=O)(O)O)[C@@H](O)[C@H]1O` registered a CC50 greater than 300 µM. The same molecule registered an EC50 in data set [2] of 200 µM.
In the same order, the values of `CC(C)(C)C(=O)SCCOP(=O)(CC[C@H]1O[C@@H](n2cnc3c(N)ncnc32)[C@](C)(O)[C@@H]1O)OCCSC(=O)C(C)(C)C` are 30 µM and 25 µM.
In the same order, the values of `Nc1ncnc2c1ncn2[C@@H]1O[C@H](OCP(=O)(O)O)[C@@H](O)[C@H]1O` are greater than 300 µM and 65 µM.
In turn, `Nc1ncnc2c1ncn2[C@@H]1C[C@H](OCP(=O)(O)O)[C@@H](O)[C@H]1O` yielded a CC50 in data set [1] of 300 µM. The molecule also registered a 50% effective concentration (EC50) in data set [2] of 30 µM.
On the same counts, the results for `C[C@@]1(O)[C@H](O)[C@@H](CCP(=O)(O)O)O[C@H]1n1cnc2c(N)ncnc21` are greater than 300 µM and 35 µM.
